Laboratory results: paper PMC9669183 (British journal of pharmacology, 2022)

Legend:
α1β3γ2L GABAAR [1] = target: T1, α1β3γ2L GABAAR (Homo sapiens, UniProt P14867+P18507+P28472); format: binding
α1β2(M286W)γ2L GABAAR = α1β2(M286W)γ2L GABAAR (Rattus norvegicus, UniProt P18508+P62813+P63138, INS375LLRMFSFK/M310W); assay: Potentiation of low GABA response, mutant receptor in oocytes; format: cell-based; settings: 50 μM; low GABA PA<0.10; mean±SEM
α1β2γ2L GABAAR [2] = target: T2, α1β2γ2L GABAAR (Rattus norvegicus, UniProt P18508+P62813+P63138, INS375LLRMFSFK); format: cell-based
α4β2δ GABAA receptor = α4β2δ GABAA receptor (Homo sapiens, UniProt O14764+P47870+P48169); assay: Effect on α4β2δ receptor during long drug applications, oocytes; format: cell-based
α4β2δ GABAA receptor, sequence (P48169 36-554): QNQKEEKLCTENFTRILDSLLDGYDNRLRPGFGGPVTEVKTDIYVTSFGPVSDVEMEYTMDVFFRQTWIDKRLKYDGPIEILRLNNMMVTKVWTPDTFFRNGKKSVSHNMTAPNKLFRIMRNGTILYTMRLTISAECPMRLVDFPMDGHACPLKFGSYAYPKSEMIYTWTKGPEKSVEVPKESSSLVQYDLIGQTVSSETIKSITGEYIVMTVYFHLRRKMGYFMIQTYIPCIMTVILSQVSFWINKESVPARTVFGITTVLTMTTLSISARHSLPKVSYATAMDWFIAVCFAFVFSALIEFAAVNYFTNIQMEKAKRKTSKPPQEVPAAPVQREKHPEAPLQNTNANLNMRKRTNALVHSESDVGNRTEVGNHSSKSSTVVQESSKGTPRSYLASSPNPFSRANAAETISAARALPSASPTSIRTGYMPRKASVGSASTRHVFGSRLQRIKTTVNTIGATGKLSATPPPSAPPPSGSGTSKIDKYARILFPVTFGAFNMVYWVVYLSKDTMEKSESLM
α4β2δ GABAA receptor, sequence (P47870 25-512 limits assumed): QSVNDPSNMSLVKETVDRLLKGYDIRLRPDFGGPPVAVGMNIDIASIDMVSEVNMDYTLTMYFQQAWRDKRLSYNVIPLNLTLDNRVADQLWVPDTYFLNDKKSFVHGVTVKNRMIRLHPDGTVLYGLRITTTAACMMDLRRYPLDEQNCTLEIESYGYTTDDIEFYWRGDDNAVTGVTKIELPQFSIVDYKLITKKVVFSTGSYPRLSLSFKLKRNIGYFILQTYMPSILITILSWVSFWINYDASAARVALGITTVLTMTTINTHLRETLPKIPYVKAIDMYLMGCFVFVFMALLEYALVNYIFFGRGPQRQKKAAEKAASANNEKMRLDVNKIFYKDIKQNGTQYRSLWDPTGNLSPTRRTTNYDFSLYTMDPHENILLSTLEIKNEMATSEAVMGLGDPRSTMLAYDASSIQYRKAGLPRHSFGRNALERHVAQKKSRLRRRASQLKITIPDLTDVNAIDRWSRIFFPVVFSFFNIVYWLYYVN
α4β2δ GABAA receptor, sequence (O14764 25-452): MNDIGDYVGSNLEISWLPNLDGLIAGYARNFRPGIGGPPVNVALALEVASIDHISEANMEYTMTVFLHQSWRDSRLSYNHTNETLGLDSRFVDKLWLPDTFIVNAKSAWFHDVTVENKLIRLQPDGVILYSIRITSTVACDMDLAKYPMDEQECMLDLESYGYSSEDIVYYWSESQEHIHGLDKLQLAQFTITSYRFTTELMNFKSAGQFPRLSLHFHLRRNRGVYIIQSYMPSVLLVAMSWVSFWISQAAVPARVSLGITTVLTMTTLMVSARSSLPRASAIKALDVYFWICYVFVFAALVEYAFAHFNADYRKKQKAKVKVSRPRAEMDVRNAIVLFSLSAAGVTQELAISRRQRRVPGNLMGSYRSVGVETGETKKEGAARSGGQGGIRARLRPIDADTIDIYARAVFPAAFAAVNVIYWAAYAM
Outline: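 Human α4β2δ GABAA receptors were expressed in Xenopus laevis oocytes by injecting 3.5-6 ng total cRNA per oocyte. Oocytes were held 1-2 days in ND96 (pH 7.4) with Na pyruvate and antibiotics. Currents were recorded by two-electrode voltage clamp.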

α1β2γ2L GABAAR [3] = target: T2, α1β2γ2L GABAAR; assay: Modulation of steady-state response to saturating GABA, Xenopus oocytes; format: cell-based; settings: 50 μM α7-PAM; 1 mM GABA
α1β2(N265M)γ2L GABAAR = α1β2(N265M)γ2L GABAAR (Rattus norvegicus, UniProt P18508+P62813+P63138, INS375LLRMFSFK/N289M); assay: Potentiation of low GABA response, mutant receptor in oocytes; format: cell-based; settings: 50 μM; low GABA PA<0.10; mean±SEM
α1β3γ2L GABAAR [4] = target: T1, α1β3γ2L GABAAR; assay: Potentiation of low GABA response, oocytes; format: cell-based; settings: 50 μM; low GABA PA<0.10; mean±SEM
α1(L232C)β2γ2L GABAAR = α1(L232C)β2γ2L GABAAR (Rattus norvegicus, UniProt P18508+P62813+P63138, INS375LLRMFSFK/L258C); assay: Potentiation of low GABA response, mutant receptor in oocytes; format: cell-based; settings: 50 μM; low GABA PA<0.10; mean±SEM
α1β2γ2L GABAAR [5] = target: T2, α1β2γ2L GABAAR; assay: Direct activation, two-electrode voltage clamp in Xenopus oocytes; format: cell-based; settings: 50 μM α7-PAM; n=5 oocytes/drug; mean±SEM
α1β3(M227C)γ2L GABAAR = α1β3(M227C)γ2L GABAAR (Homo sapiens, UniProt P14867+P18507+P28472, M252C); assay: Potentiation of low GABA response, mutant receptor in oocytes; format: cell-based; settings: 50 μM; low GABA PA<0.10; mean±SEM
α3β4 nicotinic receptor = settings: at high μM concentrations; ref Arias et al., 2011; Timmermann et al., 2007; cited from earlier work
α1β2γ2L(S280C) GABAAR = α1β2γ2L(S280C) GABAAR (Rattus norvegicus, UniProt P18508+P62813+P63138, INS375LLRMFSFK/S318C); assay: Potentiation of low GABA response, mutant receptor in oocytes; format: cell-based; settings: 50 μM; low GABA PA<0.10; mean±SEM
α1(Q241L)β2γ2L GABAAR = α1(Q241L)β2γ2L GABAAR (Rattus norvegicus, UniProt P18508+P62813+P63138, INS375LLRMFSFK/Q268L); assay: as above; format: cell-based; settings: 50 μM; low GABA PA<0.10; mean±SEM
α1β2γ2L GABAAR [6] = target: T2, α1β2γ2L GABAAR; assay: Potentiation of receptors activated by allosteric agonists; format: cell-based; settings: 50 μM α7-PAM
α1β2γ2L(I242C) GABAAR = α1β2γ2L(I242C) GABAAR (Rattus norvegicus, UniProt P18508+P62813+P63138, I280C/INS375LLRMFSFK); assay: Potentiation of low GABA response, mutant receptor in oocytes; format: cell-based; settings: 50 μM; low GABA PA<0.10; mean±SEM
α1β3(L231C)γ2L GABAAR = α1β3(L231C)γ2L GABAAR (Homo sapiens, UniProt P14867+P18507+P28472, L256C); assay: as above; format: cell-based; settings: 50 μM; low GABA PA<0.10; mean±SEM
α1(M236C)β2γ2L GABAAR = α1(M236C)β2γ2L GABAAR (Rattus norvegicus, UniProt P18508+P62813+P63138, INS375LLRMFSFK/M262C); assay: as above; format: cell-based; settings: 50 μM; low GABA PA<0.10; mean±SEM
α1β2γ2L(L246C) GABAAR = α1β2γ2L(L246C) GABAAR (Rattus norvegicus, UniProt P18508+P62813+P63138, INS375LLRMFSFK/L284C); assay: as above; format: cell-based; settings: 50 μM; low GABA PA<0.10; mean±SEM
α1β2γ2L GABAAR [7] = target: T2, α1β2γ2L GABAAR; assay: Drug combination; format: cell-based
[8] = tested on: binary αβ GABAA receptors (α1β2, α1β3); assay: Potentiation of binary αβ receptors compared with ternary αβγ, oocytes; format: cell-based
α1(A291W)β2γ2L GABAAR = α1(A291W)β2γ2L GABAAR (Rattus norvegicus, UniProt P18508+P62813+P63138, A317W/INS375LLRMFSFK); assay: Potentiation of low GABA response, mutant receptor in oocytes; format: cell-based; settings: 50 μM; low GABA PA<0.10; mean±SEM
α4β2 nicotinic receptor = settings: at high μM concentrations; ref Arias et al., 2011; Timmermann et al., 2007; cited from earlier work

O=C(Nc1cc(Cl)ccc1O)Nc1cc(C(F)(F)F)ccc1Cl [NS-1738, N-(5-Cl-2-hydroxyphenyl)-N’-[2-Cl-5-(trifluoromethyl)phenyl]-urea]
decrease in GABA Ki between 0 (control) and 100 μM α7-PAM (α1β3γ2L GABAAR [1]; 100 μM α7-PAM): 25 fold | direct effect on fluorescence from α1β3γ2L-bound Gzn-OG (orthosteric site) (α1β3γ2L GABAAR [1]; 3-100 μM α7-PAM, no GABA): do not modify fluorescence | Potentiation (% of control), α1β2(M286W)γ2L (α1β2(M286W)γ2L GABAAR): 613 ±91% % of control | potentiation of the response to low GABA (% of control) (α1β2γ2L GABAAR [2]; 50 μM α7-PAM, 2-5 μM GABA (PA<0.10), 100% = no effect, mean±SEM): 383±38 % of control | free energy change (ΔG) towards stabilizing the active state (α1β2γ2L GABAAR [2]; co-agonist concerted transition model): -1.29 kcal/mol | effect on the α4β2δ receptor (α4β2δ GABAA receptor): inhibited | steady-state response to saturating GABA in presence of α7-PAM (% of control) (α1β2γ2L GABAAR [3]): 44±8 % of control | Potentiation (% of control), α1β2(N265M)γ2L (α1β2(N265M)γ2L GABAAR): 426 ± 61% of control | Potentiation (% of control), α1β3γ2L (α1β3γ2L GABAAR [4]): 301 ± 12% of control | Potentiation (% of control), α1(L232C)β2γ2L (α1(L232C)β2γ2L GABAAR): 357 ± 55% of control | direct activation: response as % of the peak response to 1 mM GABA+50 μM propofol (α1β2γ2L GABAAR [5]): 0.86±0.51% | Potentiation (% of control), α1β3(M227C)γ2L (α1β3(M227C)γ2L GABAAR): 322 ± 40% of control | effect on the heteromeric α3β4 nicotinic receptor (α3β4 nicotinic receptor): inhibit | Potentiation (% of control), α1β2γ2L(S280C) (α1β2γ2L(S280C) GABAAR): 344 ± 60% of control | Potentiation (% of control), α1(Q241L)β2γ2L (α1(Q241L)β2γ2L GABAAR): 491 ± 45% of control | potentiation of currents elicited by propofol (% of control) (α1β2γ2L GABAAR [6]; 10 μM propofol): 145±11 % of control | potentiation of the response to phenobarbital (% of control) (α1β2γ2L GABAAR [6]; 1 mM phenobarbital, n=5): 431±52 % of control | potentiation of the peak response to R(+)-etomidate (% of control) (α1β2γ2L GABAAR [6]; 2-4 μM R(+)-etomidate): 125±8 % of control | Potentiation (% of control), α1β2γ2L(I242C) (α1β2γ2L(I242C) GABAAR): 376 ±35% of control | Potentiation (% of control), α1β3(L231C)γ2L (α1β3(L231C)γ2L GABAAR): 217 ± 36% of control | Potentiation (% of control), α1(M236C)β2γ2L (α1(M236C)β2γ2L GABAAR): 181 ± 15% % of control | Potentiation (% of control), α1β2γ2L(L246C) (α1β2γ2L(L246C) GABAAR): 262 ± 25% of control | PA of response to GABA+NS-1738 (α1β2γ2L GABAAR [7]; 0.5 μM GABA+20 μM NS-1738): 0.153±0.043 | observed PA in the presence of R(+)-etomidate+α7-PAM (α1β2γ2L GABAAR [7]; 50 μM α7-PAM, R(+)-etomidate): 0.068±0.022 | predicted PA for R(+)-etomidate+α7-PAM, distinct site model (α1β2γ2L GABAAR [7]; 50 μM α7-PAM, R(+)-etomidate): 0.253±0.055 | predicted PA for R(+)-etomidate+α7-PAM, same site model (α1β2γ2L GABAAR [7]; 50 μM α7-PAM, R(+)-etomidate): 0.007±0.002 | PA of response to low GABA+NS-1738 (α1β2γ2L GABAAR [7]; 0.1-0.5 μM GABA+10 μM NS-1738, 5 oocytes): 0.084±0.028 | magnitude of potentiation in binary αβ vs ternary αβγ receptors [8]: similar | Potentiation (% of control), α1(A291W)β2γ2L (α1(A291W)β2γ2L GABAAR): 199 ± 22% % of control | effect on the heteromeric α4β2 nicotinic receptor (α4β2 nicotinic receptor): inhibit
